According to ChEMBL document CHEMBL6109036, “Azo derivatives of monoterpenes as anti-Helicobacter pylori agents: from synthesis to structure-based target investigation” (RSC Med Chem, 2025):
Converted amounts (≈) assume the structure as drawn.

Assays:
Assay type in all cases: functional
Helicobacter pylori [1] = experiment: Bactericidal against Helicobacter pylori Clinical isolate F4 measured after 72 hrs of incubation under microaerophilic conditions by modified broth dilution method; conditions: read-out: MBC99.9
How it was run: (§1)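 H. pylori (NCTC 11637, F1, 23, F4). Wells with no visible growth in the MIC assay spotted (10 μL) onto Skirrow agar. Plates incubated 72 h at 37 °C, microaerophilic, 100% humidity. MBC = concentration killing 99.9% of the initial inoculum. Triplicate, on at least three different days.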

Helicobacter pylori [2] = experiment: Bactericidal against Helicobacter pylori measured after 72 hrs of incubation under microaerophilic conditions by modified broth dilution method
How it was run: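 Wells with no visible growth in the MIC assay spotted (10 μL) onto Skirrow agar. Plates incubated 72 h at 37 °C, microaerophilic, 100% humidity. Triplicate, on at least three different days.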

Helicobacter pylori [3] = experiment: Anti-bacterial activity against Helicobacter pylori NCTC 11637 measured after 72 hrs incubation by modified broth dilution method
Helicobacter pylori [4] = experiment: Anti-bacterial activity against Helicobacter pylori measured after 72 hrs incubation by modified broth dilution method
Helicobacter pylori [5] = experiment: Anti-bacterial activity against Helicobacter pylori Clinical isolate F1 measured after 72 hrs incubation by modified broth dilution method
Helicobacter pylori [6] = experiment: Bactericidal activity against Helicobacter pylori NCTC 11637 measured after 72 hrs of incubation under microaerophilic conditions by modified broth dilution method; conditions: read-out: MBC99.9; how it was run: as §1
Helicobacter pylori [7] = experiment: Anti-bacterial activity against Helicobacter pylori Clinical isolate 23 measured after 72 hrs incubation by modified broth dilution method
Helicobacter pylori [8] = experiment: Bactericidal activity against Helicobacter pylori Clinical isolate 23 measured after 72 hrs of incubation under microaerophilic conditions by modified broth dilution method; conditions: read-out: MBC99.9; how it was run: as §1
Helicobacter pylori [9] = experiment: Anti-bacterial activity against Helicobacter pylori Clinical isolate F4 measured after 72 hrs incubation by modified broth dilution method
Helicobacter pylori [10] = experiment: Bactericidal activity against Helicobacter pylori Clinical isolate F1 measured after 72 hrs of incubation under microaerophilic conditions by modified broth dilution method; conditions: read-out: MBC99.9; how it was run: as §1

| SMILES | MBC (Helicobacter pylori [1]) | MBC90 (Helicobacter pylori [2]) | MIC (Helicobacter pylori [3]) | MIC50 (Helicobacter pylori [4]) | MIC90 (Helicobacter pylori [4]) | MIC (Helicobacter pylori [5]) | MBC (Helicobacter pylori [6]) | MIC (Helicobacter pylori [7]) | MBC (Helicobacter pylori [8]) | MIC (Helicobacter pylori [9]) | MBC (Helicobacter pylori [10]) | MBC (Helicobacter pylori [2]; Helicobacter pylori, read-out: MBC99.9) |
| --- | --- | --- | --- | --- | --- | --- | --- | --- | --- | --- | --- | --- |
| COc1ccc(/N=N/c2cc(C(C)C)c(OC(=S)N(C)C)cc2C)cc1 | 128 µg/mL (≈ 345 µM) | >128 µg/mL | > 128 µg/mL | 128 µg/mL (≈ 345 µM) | > 128 µg/mL | 128 µg/mL (≈ 345 µM) | > 128 µg/mL | 128 µg/mL (≈ 345 µM) | 128 µg/mL (≈ 345 µM) | 128 µg/mL (≈ 345 µM) | > 128 µg/mL |  |
| Cc1cc(/N=N/c2ccc(Br)cc2)c(C(C)C)c(/N=N/c2ccc(Br)cc2)c1O | > 128 µg/mL | >128 µg/mL | 128 µg/mL (≈ 248 µM) | > 128 µg/mL | > 128 µg/mL | > 128 µg/mL | 128 µg/mL (≈ 248 µM) | > 128 µg/mL | > 128 µg/mL | > 128 µg/mL | > 128 µg/mL |  |
| Cc1c(/N=N/c2ccccc2Cl)cc(C(C)C)c(O)c1/N=N/c1ccccc1Cl | > 128 µg/mL | >128 µg/mL | > 128 µg/mL | 128 µg/mL (≈ 300 µM) | > 128 µg/mL | 128 µg/mL (≈ 300 µM) | > 128 µg/mL | 128 µg/mL (≈ 300 µM) | > 128 µg/mL | 128 µg/mL (≈ 300 µM) | > 128 µg/mL |  |
| COc1cc(C=O)cc(/N=N/c2ccc(Br)cc2)c1O | 16 µg/mL (≈ 47.7 µM) | 32 µg/mL (≈ 95.5 µM) | 16 µg/mL (≈ 47.7 µM) | 16 µg/mL (≈ 47.7 µM) | 32 µg/mL (≈ 95.5 µM) | 8 µg/mL (≈ 23.9 µM) | 16 µg/mL (≈ 47.7 µM) | 32 µg/mL (≈ 95.5 µM) | 32 µg/mL (≈ 95.5 µM) | 16 µg/mL (≈ 47.7 µM) | 8 µg/mL (≈ 23.9 µM) |  |
| C=CCc1cc(/N=N/c2cccc3ccccc23)c(O)c(OC)c1 | > 128 µg/mL | >128 µg/mL | 128 µg/mL (≈ 402 µM) | > 128 µg/mL | > 128 µg/mL | > 128 µg/mL | 128 µg/mL (≈ 402 µM) | > 128 µg/mL | > 128 µg/mL | > 128 µg/mL | > 128 µg/mL |  |
| COc1cc(C=O)cc(/N=N/c2ccc(Cl)c(Cl)c2)c1O | 128 µg/mL (≈ 394 µM) | 128 µg/mL (≈ 394 µM) | 128 µg/mL (≈ 394 µM) | 64 µg/mL (≈ 197 µM) | 128 µg/mL (≈ 394 µM) | 64 µg/mL (≈ 197 µM) | 128 µg/mL (≈ 394 µM) | 64 µg/mL (≈ 197 µM) | 128 µg/mL (≈ 394 µM) | 128 µg/mL (≈ 394 µM) | 64 µg/mL (≈ 197 µM) |  |
| C=CCc1cc(/N=N/c2ccccc2C)c(O)c(OC)c1 | 64 µg/mL (≈ 227 µM) | 128 µg/mL (≈ 453 µM) | 128 µg/mL (≈ 453 µM) | 64 µg/mL (≈ 227 µM) | 128 µg/mL (≈ 453 µM) | 128 µg/mL (≈ 453 µM) | 128 µg/mL (≈ 453 µM) | 64 µg/mL (≈ 227 µM) | 64 µg/mL (≈ 227 µM) | 64 µg/mL (≈ 227 µM) | 128 µg/mL (≈ 453 µM) |  |
| COc1ccc(/N=N/c2cc(C(C)C)c(OC)cc2C)cc1 | 128 µg/mL (≈ 429 µM) | >128 µg/mL | > 128 µg/mL | 128 µg/mL (≈ 429 µM) | > 128 µg/mL | 128 µg/mL (≈ 429 µM) | > 128 µg/mL | > 128 µg/mL | > 128 µg/mL | 128 µg/mL (≈ 429 µM) | > 128 µg/mL |  |
| COc1cc(C=O)cc(/N=N/c2ccc(C)cc2)c1O | 8 µg/mL (≈ 29.6 µM) | 8 µg/mL (≈ 29.6 µM) | 4 µg/mL (≈ 14.8 µM) | 4 µg/mL (≈ 14.8 µM) | 8 µg/mL (≈ 29.6 µM) | 2 µg/mL (≈ 7.4 µM) | 4 µg/mL (≈ 14.8 µM) | 8 µg/mL (≈ 29.6 µM) | 8 µg/mL (≈ 29.6 µM) | 8 µg/mL (≈ 29.6 µM) | 2 µg/mL (≈ 7.4 µM) |  |
| C=CCc1cccc(OC)c1O | > 128 µg/mL |  | > 128 µg/mL | > 128 µg/mL | > 128 µg/mL | > 128 µg/mL | > 128 µg/mL | > 128 µg/mL | > 128 µg/mL | > 128 µg/mL | > 128 µg/mL | > 128 µg/mL |
| CC[C@H]1OC(=O)[C@H](C)[C@@H](O[C@H]2C[C@@](C)(OC)[C@@H](O)[C@H](C)O2)[C@H](C)[C@@H](O[C@@H]2O[C@H](C)C[C@H](N(C)C)[C@H]2O)[C@](C)(OC)C[C@@H](C)C(=O)[C@H](C)[C@@H](O)[C@]1(C)O [CLARITHROMYCIN] | 256 µg/mL (≈ 342 µM) |  | 0.064 µg/mL (≈ 0.0856 µM) | 0.064 µg/mL (≈ 0.0856 µM) | 256 µg/mL (≈ 342 µM) | 4 µg/mL (≈ 5.35 µM) | 0.064 µg/mL (≈ 0.0856 µM) | 0.064 µg/mL (≈ 0.0856 µM) | 0.064 µg/mL (≈ 0.0856 µM) | > 256 µg/mL | 8 µg/mL (≈ 10.7 µM) |  |
| Cc1cc(OC(=S)N(C)C)c(C(C)C)cc1/N=N/c1ccc([N+](=O)[O-])cc1 | > 128 µg/mL | >128 µg/mL | > 128 µg/mL | > 128 µg/mL | > 128 µg/mL | > 128 µg/mL | > 128 µg/mL | > 128 µg/mL | > 128 µg/mL | > 128 µg/mL | > 128 µg/mL |  |
| Cc1cc(O)c(C(C)C)cc1C1(c2cc(C(C)C)c(O)cc2C)OS(=O)(=O)c2ccccc21 | > 128 µg/mL | >128 µg/mL | > 128 µg/mL | > 128 µg/mL | > 128 µg/mL | 128 µg/mL (≈ 274 µM) | > 128 µg/mL | 128 µg/mL (≈ 274 µM) | > 128 µg/mL | > 128 µg/mL | 128 µg/mL (≈ 274 µM) |  |
| C=CCc1cc(/N=N/c2ccc3c(c2)OCO3)c(O)c(OC)c1 | > 128 µg/mL | >128 µg/mL | 128 µg/mL (≈ 410 µM) | > 128 µg/mL | > 128 µg/mL | > 128 µg/mL | 128 µg/mL (≈ 410 µM) | > 128 µg/mL | > 128 µg/mL | > 128 µg/mL | > 128 µg/mL |  |
| C=CCc1cc(/N=N/c2cccc(OC)c2)c(O)c(OC)c1 | > 128 µg/mL | >128 µg/mL | > 128 µg/mL | > 128 µg/mL | > 128 µg/mL | > 128 µg/mL | > 128 µg/mL | > 128 µg/mL | > 128 µg/mL | > 128 µg/mL | > 128 µg/mL |  |
| Cc1cc(OC(=O)N(C)C)c(C(C)C)cc1/N=N/c1ccc([N+](=O)[O-])cc1 | 128 µg/mL (≈ 346 µM) | 128 µg/mL (≈ 346 µM) | > 128 µg/mL | > 128 µg/mL | > 128 µg/mL | 128 µg/mL (≈ 346 µM) | 128 µg/mL (≈ 346 µM) | > 128 µg/mL | 128 µg/mL (≈ 346 µM) | 128 µg/mL (≈ 346 µM) | 128 µg/mL (≈ 346 µM) |  |
| CC1(C)S[C@@H]2[C@H](NC(=O)[C@H](N)c3ccc(O)cc3)C(=O)N2[C@H]1C(=O)O [AMOXICILLIN] | 0.064 µg/mL (≈ 0.175 µM) | 0.064 µg/mL (≈ 0.175 µM) | 0.016 µg/mL (≈ 0.0438 µM) | 0.016 µg/mL (≈ 0.0438 µM) | 0.064 µg/mL (≈ 0.175 µM) | 0.064 µg/mL (≈ 0.175 µM) | 0.016 µg/mL (≈ 0.0438 µM) | 0.016 µg/mL (≈ 0.0438 µM) | 0.016 µg/mL (≈ 0.0438 µM) | 0.064 µg/mL (≈ 0.175 µM) | 0.064 µg/mL (≈ 0.175 µM) |  |
| Cc1ccccc1/N=N/c1cc(C(C)C)c(O)cc1C | 4 µg/mL (≈ 14.9 µM) | 8 µg/mL (≈ 29.8 µM) | 4 µg/mL (≈ 14.9 µM) | 4 µg/mL (≈ 14.9 µM) | 8 µg/mL (≈ 29.8 µM) | 4 µg/mL (≈ 14.9 µM) | 4 µg/mL (≈ 14.9 µM) | 8 µg/mL (≈ 29.8 µM) | 8 µg/mL (≈ 29.8 µM) | 4 µg/mL (≈ 14.9 µM) | 4 µg/mL (≈ 14.9 µM) |  |
